E-sel inducer: E-selectin induction on HUVECs; activation, % at 7.58 µM; AID 686992; P16581; 0.37% of 260,000 active; HUVEC E-selectin immunofluorescence imaging; normalized: neutral wells 0, TNF-alpha wells 100;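 active = mean E-selectin-positive cell signal at least 10% of the positive control, reached in at least 60% of replicates, without over 20% cell loss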
Target sequence (P16581 whole entry, looked up): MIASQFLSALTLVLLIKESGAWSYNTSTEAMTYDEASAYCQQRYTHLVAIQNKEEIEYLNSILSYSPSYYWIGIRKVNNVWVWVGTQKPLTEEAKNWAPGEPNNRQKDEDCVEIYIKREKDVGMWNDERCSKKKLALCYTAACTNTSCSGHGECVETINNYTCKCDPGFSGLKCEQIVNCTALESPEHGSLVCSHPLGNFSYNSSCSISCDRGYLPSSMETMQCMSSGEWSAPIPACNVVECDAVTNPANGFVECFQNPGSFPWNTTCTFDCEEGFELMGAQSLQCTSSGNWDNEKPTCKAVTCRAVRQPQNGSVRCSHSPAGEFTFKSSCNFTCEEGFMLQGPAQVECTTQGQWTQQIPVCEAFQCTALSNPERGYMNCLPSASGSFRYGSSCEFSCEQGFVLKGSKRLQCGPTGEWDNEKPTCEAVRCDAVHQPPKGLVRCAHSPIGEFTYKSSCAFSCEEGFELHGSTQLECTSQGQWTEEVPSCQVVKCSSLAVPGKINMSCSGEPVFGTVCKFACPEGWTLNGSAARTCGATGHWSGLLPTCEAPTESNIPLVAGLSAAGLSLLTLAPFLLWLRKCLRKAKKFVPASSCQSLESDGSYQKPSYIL
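Test system – human umbilical vein endothelial cells (HUVEC), E-selectin induction · Input – 3,000 HUVEC seeded per well · Buffer or medium – EGM-2, gelatin · Compound dosing – single-point compound dose · Detection – immunofluorescence imaging · Measure – percent E-selectin-positive cells · Controls – TNF-alpha high, DMSO low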
Large screens that a line does not name were inactive; ! = a repeat was not active. This is one part of a sample in which hits are shown more often than they occur.

CCNC(=O)C[C@@H]1CC[C@H](NC(=O)C2CCOCC2)[C@@H](CO)O1	none
O=C(CSc1ncn[nH]1)c1cccc([N+](=O)[O-])c1	E-sel inducer 38.3
COc1ccc(S(=O)(=O)Nc2ccc3c(c2)C(=O)N([C@H](C)CO)C[C@@H](C)[C@@H](CN(C)C(=O)Nc2cccc4ccccc24)O3)cc1	E-sel inducer 75
O=[N+]([O-])c1ccc(/C=N/N=C/c2ccc([N+](=O)[O-])o2)o1	none
COc1ccc(S(=O)(=O)Nc2ccc3c(c2)C(=O)N([C@H](C)CO)C[C@@H](C)[C@H](CN(C)C(=O)Nc2cccc4ccccc24)O3)cc1	none
COc1ccc(NC(=O)N(C)C[C@H]2Oc3ccc(NC(=O)CCCCCC(=O)Nc4ccccc4N)cc3CC(=O)N([C@@H](C)CO)C[C@H]2C)cc1	E-sel inducer 32
COc1ccc(CN(C)C[C@@H]2Oc3ccc(NC(=O)Nc4ccc(OC)cc4)cc3C(=O)N([C@H](C)CO)C[C@@H]2C)cc1	none
C[C@H](CO)N1C[C@H](C)[C@@H](CN(C)S(C)(=O)=O)Oc2cc(-c3ccccc3)ccc2S1(=O)=O	none
CCOC(=O)N1CCN(c2c(NCCOC)c(=O)c2=O)CC1	none
CCCNC(=O)Nc1ccc2c(c1)C(=O)N(C)[C@H]1CC[C@H](CC(=O)Nc3cccc(C)c3)O[C@@H]1CO2	none
Cc1noc(C)c1NC(=O)Nc1ccc2c(c1)CC(=O)N([C@@H](C)CO)C[C@H](C)[C@@H](CN(C)C(=O)Nc1ccc(F)cc1)O2	E-sel inducer 73
CN(CC(=O)Nc1ccc(F)cc1)CC(=O)N1CCc2ccccc21	none
CCC(=O)N1[C@H](CO)[C@H](c2ccc(-c3ccccc3OC)cc2)[C@H]1CNC(C)=O	none
C[C@@H]1CN([C@H](C)CO)C(=O)c2cccc(NC(=O)Nc3ccc(F)cc3)c2O[C@@H]1CN(C)C(=O)NC1CCCCC1	none
CCN(CC)S(=O)(=O)c1ccc(N2CCCCC2)c(NC(=O)C2CSC3(C)CCC(=O)N23)c1 (configuration not stated)	none
O=C(NCc1ccccn1)[C@H]1[C@H](CO)[C@H]2Cn3c(cccc3=O)[C@H]2N1CCc1ccccc1	none
C[C@H]1CCCCO[C@@H](CN(C)S(=O)(=O)c2ccc(F)cc2)[C@@H](C)CN([C@@H](C)CO)C(=O)c2cc(NC(=O)Nc3ccccc3)ccc2O1	none
CCOc1ccc(NC(=O)CNC(=O)c2ccc(OC)cc2)cc1	E-sel inducer 73.1
C[C@H](CO)N1C[C@H](C)[C@H](CN(C)C(=O)NC2CCCCC2)Oc2ccc(NS(=O)(=O)c3ccc(F)cc3)cc2CC1=O	none
CC(C)CC#Cc1ccc2c(c1)O[C@@H](CN(C)C(=O)c1cccc(F)c1)[C@@H](C)CN([C@H](C)CO)S2(=O)=O	none
C[C@H](CO)N1C[C@H](C)[C@H](CN(C)S(C)(=O)=O)Oc2ccc(NC(=O)CCCCCC(=O)Nc3ccccc3N)cc2CC1=O	none
Cc1ccc(N2C(=O)c3ccccc3C2=O)cc1	none
COC(=O)C[C@H]1CC[C@@H]2[C@@H](COc3ccc(NC(=O)NC(C)C)cc3C(=O)N2C)O1	none
CCCCN(C(=S)NC(=O)c1ccccc1)c1c(N)n(Cc2ccccc2)c(=O)[nH]c1=O	E-sel inducer 40.4
Cc1ccc(S(=O)(=O)N(C)C[C@@H]2Oc3ccc(NC(=O)CCCN(C)C)cc3C(=O)N([C@H](C)CO)C[C@H]2C)cc1	none
Cc1ccc(S(=O)(=O)NCC(=O)N(CC(=O)NCc2ccco2)Cc2ccccc2)cc1	none
CO[C@@H]1CN(C)C(=O)c2cc(NC(=O)c3cnccn3)ccc2OC[C@H](C)N(C)C[C@@H]1C	none
C[C@H]1CN([C@@H](C)CO)S(=O)(=O)c2ccc(C#Cc3ccc(F)cc3)cc2O[C@@H]1CN(C)C(=O)c1ccccn1	none
C[C@H]1CN([C@@H](C)CO)C(=O)c2cccc(NC(=O)Nc3ccc(F)cc3)c2O[C@H]1CN(C)CC1CC1	none
COc1ccc(S(=O)(=O)N(C)C[C@H]2OCCCC[C@H](C)Oc3ccc(NC(=O)Nc4cccc5ccccc45)cc3C(=O)N([C@@H](C)CO)C[C@@H]2C)cc1	none
COc1ccc(NC(=O)N(C)C[C@H]2Oc3ccc(NC(=O)c4ccncc4)cc3CC(=O)N([C@H](C)CO)C[C@@H]2C)cc1	E-sel inducer 41.4
COc1ccc(NC(=O)Nc2cccc3c2O[C@@H](CN(C)Cc2ccc(Cl)c(Cl)c2)[C@@H](C)CN([C@@H](C)CO)C3=O)cc1	none
COc1ccccc1N1CC(C(=O)OC(C)C(=O)Nc2ccc(F)cc2)CC1=O (configuration not stated)	none
C[C@@H]1CN([C@@H](C)CO)C(=O)c2cccc(NC(=O)CCCCCC(=O)Nc3ccccc3N)c2O[C@@H]1CN(C)S(=O)(=O)c1cn(C)cn1	none
COc1ccc(-c2ccc([C@@H]3[C@H](C#N)N(C(=O)NC4CCCCC4)[C@H]3CO)cc2)cc1	none
COc1ccc(S(=O)(=O)N(C)C[C@@H]2Oc3c(NS(=O)(=O)c4ccc(F)cc4)cccc3C(=O)N([C@H](C)CO)C[C@@H]2C)cc1	E-sel inducer 62
c1ccc2c(c1)cnc1ccccc12	none
CN(C)C(=O)c1ccc(-c2ccc([C@H]3[C@H](CO)N4CCCCN(C(=O)C5CC5)C[C@@H]34)cc2)cc1	none
C[C@@H]1CN([C@@H](C)CO)S(=O)(=O)c2ccc(C#CC3CC3)cc2O[C@H]1CN(C)C(=O)Nc1cc(F)ccc1F	none
CCCNC(=O)Nc1ccc2c(c1)OC[C@@H](C)N(Cc1ccccc1)C[C@@H](C)[C@@H](OC)CN(C)C2=O	none
CO[C@@H]1CN(C)C(=O)c2cc(NC(=O)C3CCC3)ccc2OC[C@H](C)N(CC2CCCCC2)C[C@H]1C	none
CCCNC(=O)N(C)C[C@H]1Oc2ncc(C3=CCCC3)cc2C(=O)N([C@H](C)CO)C[C@H]1C	none
C[C@@H]1CN([C@H](C)CO)C(=O)c2cc(NC(=O)CCCN(C)C)ccc2O[C@@H](C)CCCCO[C@@H]1CN(C)Cc1ccc(C(F)(F)F)cc1	none
CCOc1ccc(NC(=O)CNC(=O)c2cccs2)cc1	none
Cc1cccc(-c2cc(N3CCCN(C)CC3)n3nccc3n2)c1	E-sel inducer 69
N#C[C@H]1[C@H](c2ccccc2C2=CCCC2)[C@@H](CO)N1C(=O)NC1CCCC1	none
CO[C@H]1CC[C@H]2CCN(C)C(=O)[C@H](C)N(C)C(=O)c3cccc(C#N)c3OC[C@H]1O2	none
CN1CCCN(c2cc(-c3ccc4ccccc4c3)nc3ccnn23)CC1	E-sel inducer 150
CNC[C@H]1Oc2c(NC(=O)Nc3ccc(F)cc3)cccc2C(=O)N([C@H](C)CO)C[C@@H]1C	none
CCC(=O)Nc1ccc2c(c1)C(=O)N(C)C[C@@H](OC)[C@@H](C)CN[C@@H](C)CO2	none
C[C@@H]1CN([C@@H](C)CO)C(=O)c2cccc(NS(C)(=O)=O)c2O[C@H]1CN(C)Cc1ccc(Oc2ccccc2)cc1	none
O=C(C[C@H]1C=C[C@H](NC(=O)C2CC2)[C@H](CO)O1)NCC1CC1	none
Cn1cnc(S(=O)(=O)N[C@H]2C=C[C@@H](CC(=O)Nc3ccccc3)O[C@@H]2CO)c1	none
COc1ccccc1NC(=O)C(C)OC(=O)C1CC(=O)N(c2ccc3c(c2)OCCO3)C1 (configuration not stated)	E-sel inducer 106.8

Assay outcomes deposited in PubChem by Broad Institute.
